Laboratory results as given in paper PMC5919120 (Journal of immunology (Baltimore, Md. : 1950), 2018).

Test system: HCMEC/D3 cells
Test: Cellular binding assay by flow cytometry
Format: cell-based, human
Conditions: p<0.001, n=3
In short: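 HCMEC/D3 cells grown at 37°C in 5% CO2 to 70% confluence, detached, and pre-treated with heparanase I (10 U/ml) and III (2 U/ml) for 1.5 h at 37°C. Cells were then incubated 1 h on ice in 1% BSA/PBS with Atto 425-labelled CXCL8 or FITC-labelled peptide (5 µg/ml). Cells were washed twice (500 x g, 5 min) and signal read by flow cytometry; mean ± SE, n=3.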

Substance: CXCL8: recombinant human CXCL8, labelled with Atto 425 for binding assays
- binding to HCMEC/D3 cells pre-treated with heparanase I&III: significantly reduced
